Assay results from ChEMBL document CHEMBL4184319, “Fluorescent-Labeled Selective Adenosine A2B Receptor Antagonist Enables Competition Binding Assay by Flow Cytometry” (J Med Chem, 2018).
The source made the active and inactive calls. No cut-off for these calls is given here.

Tests used:
Adenosine receptor A1 = target: T1, Adenosine receptor A1 (Homo sapiens, UniProt P30542); assay: Displacement of [3H]CCPA from recombinant human adenosine A1 receptor expressed in CHO cell membranes after 90 mins by liquid scintillation counting method
T1 sequence (P30542 whole entry): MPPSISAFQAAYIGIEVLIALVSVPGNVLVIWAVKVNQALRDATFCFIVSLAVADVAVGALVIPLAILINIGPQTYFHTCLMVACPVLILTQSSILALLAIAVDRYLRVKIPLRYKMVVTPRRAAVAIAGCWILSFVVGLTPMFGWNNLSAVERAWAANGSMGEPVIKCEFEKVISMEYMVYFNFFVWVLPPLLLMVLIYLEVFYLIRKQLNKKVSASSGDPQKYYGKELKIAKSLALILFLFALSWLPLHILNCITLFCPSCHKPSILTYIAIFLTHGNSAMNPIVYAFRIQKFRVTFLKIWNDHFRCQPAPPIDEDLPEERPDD
Procedure, shortened: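 [³H]CCPA (1 nM) used with rat brain cortical or human A1-CHO membranes, 90 min at rt. Membranes pre-incubated 10-15 min with ADA 0.12 IU/mL. Nonspecific binding defined with 10 µM CADO. Compounds dissolved in DMSO, 2.5 % final. Filtration on GF/B filters with ice-cold Tris-HCl washes, then scintillation counting. Curves used 6-7 concentrations spanning 3 log units. At least three experiments, in duplicate (human) or triplicate (rat).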

Adenosine receptor A2b [1] = target: T2, Adenosine receptor A2b (Homo sapiens, UniProt P29275); assay: Displacement of [3H]PSB-603 from recombinant human adenosine A2B receptor expressed in CHO cell membranes after 75 mins by liquid scintillation counting method
T2 sequence (P29275 whole entry): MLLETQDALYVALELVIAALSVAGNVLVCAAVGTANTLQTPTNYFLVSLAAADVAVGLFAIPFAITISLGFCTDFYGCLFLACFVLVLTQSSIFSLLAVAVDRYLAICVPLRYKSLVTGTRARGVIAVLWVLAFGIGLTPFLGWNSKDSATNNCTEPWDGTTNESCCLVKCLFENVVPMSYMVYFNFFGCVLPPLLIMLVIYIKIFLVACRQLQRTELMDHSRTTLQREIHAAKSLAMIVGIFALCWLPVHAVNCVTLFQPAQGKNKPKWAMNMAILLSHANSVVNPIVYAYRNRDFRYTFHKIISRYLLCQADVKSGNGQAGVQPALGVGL
Procedure, shortened: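 [³H]PSB-603 (0.3 nM) used with CHO membranes expressing human, mouse or rat A2BAR, 75 min at rt. Membranes pre-incubated 10-15 min with ADA 0.12 IU/mL. Nonspecific binding defined with 10 µM DPCPX. DMSO 2.5 % final. Filtration on GF/B with ice-cold 50 mM Tris-HCl pH 7.4 containing 0.1 % BSA, then scintillation counting. Curves used 6-7 concentrations over 3 log units. At least three experiments.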

Adenosine receptor A3 = target: T3, Adenosine receptor A3 (Homo sapiens, UniProt P0DMS8); assay: Displacement of [3H]PSB-11 from recombinant human adenosine A3 receptor expressed in CHO cell membranes after 45 mins by liquid scintillation counting method
T3 sequence (P0DMS8 whole entry): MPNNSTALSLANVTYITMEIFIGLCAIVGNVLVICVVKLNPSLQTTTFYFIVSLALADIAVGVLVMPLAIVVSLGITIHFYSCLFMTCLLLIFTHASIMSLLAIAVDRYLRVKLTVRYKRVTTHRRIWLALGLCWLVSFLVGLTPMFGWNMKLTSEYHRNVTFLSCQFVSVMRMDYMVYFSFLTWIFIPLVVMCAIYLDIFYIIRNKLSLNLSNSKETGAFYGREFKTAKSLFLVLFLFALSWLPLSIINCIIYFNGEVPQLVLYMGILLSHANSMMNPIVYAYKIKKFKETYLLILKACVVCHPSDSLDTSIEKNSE
Procedure, shortened: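 Human A3-CHO membranes incubated with [³H]PSB-11 (1 nM) for 45 min at rt, after 10-15 min pre-incubation with ADA 0.12 IU/mL. Nonspecific binding defined with 100 µM R-PIA. DMSO 2.5 % final. GF/B filtration, then scintillation counting. Curves used 6-7 concentrations over 3 log units. At least three experiments in duplicate.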

[2] = Selectivity ratio of Ki for adenosine A2A receptor in rat brain striatal membranes to Ki for recombinant mouse adenosine A2B receptor expressed in CHO cell membranes; format: cell-based
[3] = Selectivity ratio of Ki for recombinant human adenosine A2A receptor expressed in HEK cell membranes to Ki for recombinant mouse adenosine A2B receptor expressed in CHO cell membranes; format: cell-based
[4] = Selectivity ratio of Ki for recombinant human adenosine A2A receptor expressed in HEK cell membranes to Ki for recombinant rat adenosine A2B receptor expressed in CHO cell membranes; format: cell-based
Homo sapiens [5] = species on record: Homo sapiens; assay: Selectivity ratio of Ki for recombinant human adenosine A3 receptor expressed in CHO cell membranes to Ki for recombinant human adenosine A2B receptor expressed in CHO cell membranes; format: cell-based
Homo sapiens [6] = species on record: Homo sapiens; assay: Selectivity ratio of Ki for recombinant human adenosine A1 receptor expressed in CHO cell membranes to Ki for recombinant human adenosine A2B receptor expressed in CHO cell membranes; format: cell-based
[7] = Selectivity ratio of Ki for recombinant human adenosine A1 receptor expressed in CHO cell membranes to Ki for recombinant mouse adenosine A2B receptor expressed in CHO cell membranes; format: cell-based
[8] = Selectivity ratio of Ki for recombinant human adenosine A1 receptor expressed in CHO cell membranes to Ki for recombinant rat adenosine A2B receptor expressed in CHO cell membranes; format: cell-based
[9] = Selectivity ratio of Ki for recombinant human adenosine A3 receptor expressed in CHO cell membranes to Ki for recombinant rat adenosine A2B receptor expressed in CHO cell membranes; format: cell-based
Adenosine receptor A2b [10] = target: T2, Adenosine receptor A2b; assay: Antagonist activity at recombinant human adenosine A2B receptor expressed in CHO cell membranes assessed as inhibition of NECA-induced cAMP accumulation preincubated for 1 hr followed by NECA induction measured after 5 mins in presence of [3H]cAMP and bovine cAMP-binding protein by liquid scintillation counting method; format: functional
Procedure, shortened: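 CHO cells stably expressing human A2BAR, pre-incubated with antagonist dilutions for 1 h at 37°C, then stimulated with NECA (10 µM final) for 5 min at 37°C. Reaction stopped with hot (90 °C) lysis solution (4 mM EDTA, 0.01 % Triton X100). cAMP quantified by radioactive competition with [³H]cAMP and bovine adrenal cAMP-binding protein. Response expressed as % of NECA response without antagonist. Means ± SEM, three independent experiments in duplicate.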

[11] = Binding affinity to wild type CHO cell membranes at 100 nM after 15 mins by confocal microscopic method; format: cell-based, Cricetulus griseus; settings: chinese hamster, 0.25 h, 0.1 µM
Procedure, shortened: (§1)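 Live CHO cells stably expressing human A2BAR (or wild-type CHO as control) grown on chambered coverslips to about 80 % confluency. Incubated with fluorescent ligand (100 nM) for 15 min at 37°C, alone or after 30 min pre-incubation with PSB-603 (100 nM) or DPCPX (1 µM). Confocal laser scanning imaging with identical settings across conditions. Three similar experiments.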

[12] = target: T4, Adenosine receptor A2b (Homo sapiens) (UniProt P29275); assay: Binding affinity to recombinant human adenosine A2B receptor expressed in CHO cell membranes at 100 nM after 15 mins in presence of PSB-603 by confocal microscopic method; format: cell-based; procedure, shortened: as §1
T4 sequence (whole entry): T2 sequence (P29275 whole entry)

[13] = target: T4, Adenosine receptor A2b (Homo sapiens); assay: Binding affinity to recombinant human adenosine A2B receptor expressed in CHO cell membranes at 100 nM after 15 mins in presence of DPCPX by confocal microscopic method; format: cell-based; procedure, shortened: as §1

Ki (Adenosine receptor A1): ≥ 10000 nM
Ki (Adenosine receptor A2b [1]): 1.83 nM
Ki (Adenosine receptor A3): > 10000 nM
IC50 (Adenosine receptor A2b [10]): 262 nM
Activity [11]: Not Active
Activity [12]: inactive
Activity [13]: inactive
SMILES: CCCn1c(=O)[nH]c2nc(-c3ccc(OCC(=O)NCCC4=C5C(C)=CC(C)=[N+]5[B-](F)(F)n5c(C)cc(C)c54)cc3)[nH]c2c1=O
Ratio Ki [2]: > 150
Ratio Ki [3]: > 1000
Ratio Ki [4]: > 1000
Ratio Ki (Homo sapiens [5]): > 1000
Ratio Ki (Homo sapiens [6]): > 1000
Ratio Ki [7]: > 1000
Ratio Ki [8]: > 1000
Ratio Ki [9]: > 1000
